These results are taken from ChEMBL document CHEMBL3228033, “Cyclic amidine inhibitors of indolamine N-methyltransferase” (J Med Chem, 1979).

The target in experiment [1] is Indolethylamine N-methyltransferase (Homo sapiens, UniProt O95050). In words: Inhibition of human lung INMT using N-methyltryptamine as substrate after 90 mins by liquid scintillation counting in presence of S-methyl-[14C]adenosylmethionine.
The target in experiment [2] is Indolethylamine N-methyltransferase (Oryctolagus cuniculus, UniProt O97972). Briefly: Inhibition of New Zealand white rabbit lung INMT using N-methyltryptamine as substrate after 60 to 90 mins by liquid scintillation counting in presence of S-methyl-[14C]adenosylmethionine. In short, it runs like this:
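Enzyme from male rabbit lung: homogenate in 0.15 M KCl with 10^-4 M DTT and EDTA, 50 000 g supernatant, 40-60% ammonium sulfate fraction dialysed (some runs further Sephadex G-150 purified). Incubation in potassium phosphate pH 7.9 with N-methyltryptamine and S-[methyl-14C]adenosylmethionine, test compound in water or 5% DMSO, 37 °C. Stopped with borate pH 10; 14C-DMT extracted into isoamyl alcohol.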

Experiment [3] has as its system Oryctolagus cuniculus. Briefly: In vivo inhibition of New Zealand white rabbit INMT-mediated [14C]NMT to [14C]DMT conversion in lung at 0.5 %, po in drinking water for 5 days. Type of experiment: functional. The essentials:
(§1)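 Male NZW rabbits (400-500 g), three per group, given 0.5% (v/v) in drinking water for 5 days; controls water. Day 5: pheniprazine 5 mg/kg iv, then 6 h later 25 µCi (0.5 mg) [14C]NMT iv. After 5 min, decapitation; lung and brain frozen in liquid nitrogen. [14C]DMT counted as cpm/g tissue. Values are means of three animals, with Student's t test.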

Experiment [4] concerns Oryctolagus cuniculus. Briefly: In vivo inhibition of New Zealand white rabbit lung INMT at 0.5 %, po in drinking water for 5 days. It counts as functional. The essentials: (§2)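 Male NZW rabbits, three per group, received compound in drinking water (pH 7) throughout, with water for controls. Afterwards decapitated and bled out. Crude lung INMT (54 000g supernatant) assayed by the standard in vitro [14C]SAM/NMT method. Activity taken as cpm/mg protein after 1 h at 37 °C, read in the toluene-isoamyl alcohol phase. Means ± SEM.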

For experiment [5], the system named is Oryctolagus cuniculus. In words: In vivo inhibition of New Zealand white rabbit INMT-mediated [14C]NMT to [14C]DMT conversion in brain at 0.5 %, po in drinking water for 5 days. Type of experiment: functional. In short, it runs like this: as §1
Experiment [6] deals with Oryctolagus cuniculus. Briefly: In vivo inhibition of New Zealand white rabbit lung INMT at 0.02 %, po in drinking water for 12 days. It counts as functional. The essentials:
as §2

Sequence of Indolethylamine N-methyltransferase (Homo sapiens, UniProt O95050) (O95050 whole entry): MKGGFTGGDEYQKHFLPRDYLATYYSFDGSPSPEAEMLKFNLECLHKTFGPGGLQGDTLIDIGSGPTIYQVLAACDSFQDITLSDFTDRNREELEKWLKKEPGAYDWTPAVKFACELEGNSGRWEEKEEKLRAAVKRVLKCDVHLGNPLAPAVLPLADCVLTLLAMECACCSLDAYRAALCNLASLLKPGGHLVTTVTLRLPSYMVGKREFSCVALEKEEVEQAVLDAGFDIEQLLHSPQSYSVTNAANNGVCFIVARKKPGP
Sequence of Indolethylamine N-methyltransferase (Oryctolagus cuniculus, UniProt O97972) (O97972 whole entry): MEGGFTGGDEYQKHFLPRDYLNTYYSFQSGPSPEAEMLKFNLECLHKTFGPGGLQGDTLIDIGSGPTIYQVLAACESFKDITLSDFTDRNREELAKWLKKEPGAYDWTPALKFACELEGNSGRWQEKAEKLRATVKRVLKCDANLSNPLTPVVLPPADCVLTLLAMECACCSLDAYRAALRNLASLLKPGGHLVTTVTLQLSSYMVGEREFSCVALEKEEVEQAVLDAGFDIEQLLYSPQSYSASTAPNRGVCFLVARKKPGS

The term IC50 denotes the concentration at which inhibition is half-maximal. As to `C1CCC2=NCCCN2CC1`, the IC50 in experiment [1] turned out to be 25.7 µM; in experiment [2], 8 µM.
Turning to `CC(C)CN1CCCC1=N`, the 50% inhibitory concentration (IC50) in experiment [2] came to 19.4 µM.
For the compound `C1CN=C2CCCN2C1`, the IC50 in experiment [2] is 1.67 µM.
As to `C1CCN2CCCC2=NC1`, the half-inhibitory concentration (IC50) came to 852 µM in experiment [1] and 74.8 µM in experiment [2].
With `C1CCN2CCCN=C2C1`, the IC50 in experiment [2] turned out to be 0.7 µM.
On to `CC1CC2=NCCCN2C1` (stereo not drawn), for which the half-maximal inhibitory concentration (IC50) in experiment [2] turned out to be 7 µM.
Same read-out and setting: to `CC1CCC2=NCCCN21` (stereo not drawn) belongs 13.2 µM.
Same read-out and setting: in the case of `C(=C1/CCC2=NCCCN21)/c1ccccc1` it was 37.1 µM; in that of `C=C1CN=C2CCCN2C1`, 43.3 µM.
The same measure, in the same setting: in the case of `ClC1CCCN2CCN=C12` (stereo not drawn) it was 52.2 µM; in that of `C1CC2=NCCN2C1`, 0.04 µM; in that of `CC1CC2=NCCN2C1` (stereo not drawn), 3.8 µM.
`CC1(C)CC2=NCCN2C1`: the IC50 in experiment [2] was determined as 54.2 µM.
`CC1CCC2=NCCN21` (stereo not drawn): in experiment [2], the IC50 was found to be 9.3 µM.
On to `C1CCC2(CC1)CCC1=NCCN12`, for which the concentration for half-maximal inhibition (IC50) in experiment [2] was found to be 141 µM.
For the compound `c1ccc(C2CC3=NCCN3C2)cc1` (stereo not drawn), the IC50 in experiment [2] is above 330 µM.
Regarding `c1ccc(C2(c3ccccc3)CC3=NCCN3C2)cc1`, in experiment [2], the IC50 is above 330 µM.
On the same count and under the same terms, to `c1cn2c(n1)CCC2` belongs 83.1 µM.
Still for that read-out and setting: in the case of `c1ccc2c(c1)CN1CCN=C21` it was above 330 µM; in that of `c1ccc2c(c1)CC1C2CC2=NCCN21` (stereo not drawn), 16.4 µM; in that of `C1CN2C(=N1)C1CC3CC(C1)CC2C3`, above 330 µM.
Still for that read-out and setting: in the case of `C1CCN2CCN=C2C1` it was 0.17 µM; in that of `C1CN2CCOCC2=N1`, 13.8 µM.
Take `C1CN2CCSCC2=N1.O=C(O)/C=C/C(=O)O`: the “inhibition (INH)” value came out at 64% with Oryctolagus cuniculus [3], 75% in the experiment on Oryctolagus cuniculus [4] and 57% in the experiment with Oryctolagus cuniculus [5]. Further, the IC50 in experiment [2] came to 0.5 µM.
For `CC1CN2CCN=C2CS1` (stereo not drawn), the IC50 in experiment [2] was found to be 30.3 µM.
For the compound `[O-][S+]1CCN2CCN=C2C1` (stereo not drawn), in experiment [2], the IC50 worked out at 3.6 µM.
Same read-out and setting: in the case of `C1=CN2CCN=C2CS1` it was 18 µM.
For `CC1=CSCC2=NCCN12`, the IC50 in experiment [2] was found to be 45.4 µM.
Still for that read-out and setting: to `c1ccc2c(c1)SCC1=NCCN12` belongs above 330 µM.
Consider `CN1CCSC1=N.I`, for which, in experiment [2], the IC50 came to 0.8 µM. Also, in the experiment on Oryctolagus cuniculus [6], the “inhibition (INH)” value was found to be 76%.
Take `C/N=C1\SCCN1C`: the IC50 in experiment [2] is 8.1 µM.
With `CCN1CCSC1=N`, in experiment [2], the IC50 came out at 0.2 µM.
On the same count and under the same terms, in the case of `C/N=C1/NCCS1` it was 7.7 µM; in that of `CCCN1CCSC1=N`, 9.9 µM; in that of `C=CCN1CCSC1=N`, 7.1 µM.
For `C#CCN1CCSC1=N`, the IC50 in experiment [2] stood at 13.8 µM.
The same measure, in the same setting: to `CNN1CCSC1=N` belongs 1.5 µM; to `CC1CN(C)C(=N)S1` (stereo not drawn), 7.9 µM; to `Cn1ccsc1=N`, 2 µM.
Take `Cn1cc(C(F)(F)F)sc1=N`: the IC50 in experiment [1] was above 86.6 µM; in experiment [2], above 88.6 µM.
With `C/N=c1\ccsn1C`, the IC50 in experiment [2] stood at 6.9 µM.
The same measure, in the same setting: in the case of `C/N=c1\cnsn1C` it was 5.2 µM; in that of `CN1CCOC1=N`, 40 µM.
Same read-out and setting: in the case of `C/N=C1\CCCN1` it was 27.1 µM.
On the same count and under the same terms, to `CN1CCCC1=N` belongs 1.5 µM.
As for `CCN1CCCC1=N`, the IC50 in experiment [2] worked out at 1.6 µM.
Same read-out and setting: to `N=C1CCCN1C1CC1` belongs 67 µM; to `CCOC(CN1CCCC1=N)OCC`, above 106 µM.
Still for that read-out and setting: to `N=C1CCCN1CCc1ccccc1` belongs 3720 µM; to `CN1CCC/C1=N\CC(F)(F)F`, above 92.6 µM.
Same read-out and setting: in the case of `C/N=C1\CCCN1C` it was 31.2 µM; in that of `CN1CCC/C1=N\C1CC1`, above 10.3 µM; in that of `CN1CCSCC1=N`, 6.3 µM.
As for `CN1CCCSC1=N`, in experiment [2], the IC50 came to 2 µM.
On the same count and under the same terms, in the case of `CCN1CCCSC1=N` it was 1.8 µM; in that of `CN1C=CSCC1=N`, 3 µM; in that of `C/N=C1\CSC=CN1C`, 9.8 µM.
Same read-out and setting: in the case of `CN1C=CCSC1=N` it was 2 µM.
Still for that read-out and setting: to `Cn1ccccc1=N` belongs 1.6 µM; to `C=CCn1ccccc1=N`, 1.58 µM.
On to `N=c1ccccn1CC(F)(F)F`, for which the IC50 in experiment [2] was above 9.7 µM.
Turning to `Cn1cccc/c1=N\CC(F)(F)F`, in experiment [2], the IC50 is above 9.2 µM.
On the same count and under the same terms, in the case of `Cn1cccc/c1=N\CCO` it was above 8.9 µM.
The same measure, in the same setting: to `Cn1cccc/c1=N\C1CC1` belongs above 10.1 µM; to `Cn1cccc(C#N)c1=N`, 179 µM; to `Cc1ccn(C)c(=N)c1`, 2.8 µM.
On to `Cn1cc(F)ccc1=N`, for which, in experiment [2], the IC50 was 69.8 µM.
The same measure, in the same setting: to `Cn1c(F)cccc1=N` belongs 5.3 µM; to `C/N=c1\cccc(F)n1C`, 74 µM.
Same read-out and setting: in the case of `Cn1c(N)cccc1=N` it was 6.2 µM; in that of `C/N=c1\cccc(NC)n1C`, 13.1 µM; in that of `CCOc1cccc(=N)n1C`, above 10.3 µM.
Same read-out and setting: in the case of `CN1CCC=CC1=N` it was 0.9 µM.
As for `Cn1ccncc1=N`, in experiment [2], the IC50 was above 5260 µM.
Regarding `N#CCn1ccc(=N)cc1`, in experiment [2], the IC50 was above 148 µM.
The same measure, in the same setting: in the case of `C[n+]1ccccc1CC#N` it was above 11.7 µM.
For the compound `Cc1cc(=N)sn1C`, the IC50 in experiment [2] was found to be 19.6 µM.
Regarding `Cn1ccc(=N)cc1`, in experiment [2], the half-maximal inhibitory concentration (IC50) turned out to be 6.2 µM.
The same measure, in the same setting: to `C[N+]1=C2CCCN2CCC1` belongs 38.7 µM.
Take `N=C1SCCN1Cc1ccncc1`: the IC50 in experiment [2] was above 6.9 µM.
Regarding `NC1=NCCC1`, the IC50 in experiment [2] is 33.6 µM.
